A selection: hits, their analogues and other compounds. The true share with any hit is near 1.2%.
ARNT-TACC3 inh: disruptors of human ARNT/TACC3 interaction; AlphaScreen His-ARNT PAS-B/GST-TACC3 binding, luminescence; TACC3 fragment carries E629A point mutation; inhibition, % at 9.99 µM; hit rate 0.66% among 390,000; AID 623870;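 active = mean inhibition of replicates at least 50% and at least half of replicates each reaching 50%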;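 also: 0% = complete ARNT plus TACC3 wells and 100% = ARNT alone without TACC3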
CAL PDZ FP-1: human CAL PDZ-peptide interaction inhibition. Q9HD26. purified CAL PDZ, TMR-peptide fluorescence polarization, 1 h. inhibition, % at 20 µM. hit rate 0.02% among 330,000. AID 504414;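 active = highest replicate inhibition of at least 40%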;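 also: plate controls were DMSO neutral control wells for no effect and unlabeled competitor peptide control wells for full effect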
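Material: tagged CAL PDZ domain; buffer or medium: 25 mM sodium phosphate pH 7.4, 150 mM NaCl, TCEP, IgG, Thesit; compound dosing: single point, 20 µM; schedule: 1 h incubation at room temperature before polarization reading; measured by: FP readout, S and P plane fluorescence; read-out basis: percent inhibition from loss of millipolarization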
CAL PDZ FP-2: CAL PDZ (human) peptide binding inhibition; Q9HD26; purified CAL PDZ, TMR-peptide fluorescence polarization, 1 h; inhibition, % at 24.9 µM; hit rate 0.92% among 300,000; AID 602252;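 active = mean inhibition of at least 30% with at least half of replicates also reaching 30%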;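 also: 0% = DMSO neutral control and 100% = excess unlabeled competitor peptide PRC23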
Starred values were filed as active, the others as inactive; . = no result shown; + = active, no number.

SMILES	ARNT-TACC3 inh	CAL PDZ FP-1	CAL PDZ FP-2
COc1cccc(NC(=O)N(C)C[C@@H]2OCc3cnnn3CCCC(=O)N([C@@H](C)CO)C[C@@H]2C)c1	-6	.	.
CC1CCN(C(=O)COC(=O)Cn2cnc3c2c(=O)n(C)c(=O)n3C)CC1	-22	-1	-3
COc1ccc(S(=O)(=O)N(C)C[C@H]2Oc3ncc(/C=C/c4ccccc4)cc3C(=O)N([C@H](C)CO)C[C@H]2C)cc1	5	.	.
CN(C)CCN(C(=O)c1ccc2ccccc2c1)c1nc2ccc(F)cc2s1	7	-2	-3
Cc1cc(NC(=O)CC(C)C)c(=O)n(Cc2c(F)cccc2Cl)c1	8	.	-4
CCN(CCO)c1nc(SC)nc2c1sc1nc(-c3ccco3)c3c(c12)CCC3	20	-3	-5
CCOC(=O)C1=C(CC)OC(N)=C(C#N)C1c1ccc(OC)c(OC)c1OC (stereo not given)	15*	-1	.
COc1cccc(/C=N/NC(=O)CSc2cccc3cccnc23)c1	96*	-2	.
O=C(Nc1nc(-c2ccccn2)cs1)c1ccc(Br)s1	.	-1	-2
C[C@@H]1CN([C@@H](C)CO)C(=O)c2cc(NC(=O)Nc3ccc(C(F)(F)F)cc3)ccc2O[C@@H]1CN(C)C(=O)Nc1ccc(F)cc1	-6	.	.
CCNC(=S)NNC(=O)c1ccccn1	67*	0	-2
Cc1cc(C)n(-c2ccc(C(=O)OCC(=O)NCc3ccco3)cc2)n1	7	.	40*
COc1cccc(/C=N/NC(=S)Nc2cccnc2)c1	3	10	-2
CCOc1ccc(NS(=O)(=O)c2ccc(NC(=O)c3ccccc3C(=O)O)cc2)cc1	4	0	76*
CCc1nnc(NC(=O)c2ccc(S(=O)(=O)N(CCOC)CCOC)cc2)o1	46*	-1	-4
CC(C)NC(=O)N[C@H]1C=C[C@@H](CC(=O)NC2Cc3ccccc3C2)O[C@@H]1CO	-3	.	.
S=C(NCCN1CCOCC1)N/N=C/c1ccccc1	-1	.	-1
Cc1ccc(S(=O)(=O)N[C@@H]2C=C[C@@H](CC(=O)O)O[C@H]2CO)cc1	-10	.	.
CO[C@H]1CN(C)C(=O)c2cc(NC(=O)C3CCC3)ccc2OC[C@@H](C)N(C(=O)CN(C)C)C[C@H]1C	3	.	.
CCCCCn1nc(C(=O)N(CC)c2c(N)n(CCCC)c(=O)[nH]c2=O)c2ccccc2c1=O	-5	4	45*
COCC(=O)N(Cc1cc2cc(OC)ccc2[nH]c1=O)c1ccccc1	.	-1	0
O=C(NCCCn1ccnc1)/C(=C/c1ccccc1)NC(=O)c1ccccc1	15	-1	2
Cc1nc2ncccn2c1-c1csc(Nc2ccc(S(N)(=O)=O)cc2)n1	9	3	-5
Cc1noc(C)c1NC(=O)N[C@@H]1CC[C@H](CC(=O)N2CCN(C)CC2)O[C@H]1CO	-4	.	.
COC(=O)/C(=C/Nc1ccc(O)cc1)[N+](=O)[O-]	24*	0	66*
SMILES	ARNT-TACC3 inh	CAL PDZ FP-1	CAL PDZ FP-2
O=C(CN(Cc1ccccc1)S(=O)(=O)c1ccc(F)cc1)NCCC1=CCCCC1	-7	25	73*
C[C@H]1CCCCO[C@@H](CN(C)S(=O)(=O)c2cn(C)cn2)[C@@H](C)CN([C@@H](C)CO)C(=O)c2cc(NC(=O)CCC(F)(F)F)ccc2O1	-4	.	.
COc1ccc(C2CC(c3ccc4ccccc4c3OC(C)=O)=NN2C(=O)/C=C/c2ccccc2)cc1 (stereo not given)	0	-1	4
COCCN1C=C2C(=O)C(C)(OC(=O)CCc3ccccc3)C(=O)C=C2C=C1c1ccc(C#N)cc1 (stereo not given)	+	1	1
CCN(CC)c1ccc(/C=C2\C(=O)N(c3nnc(C)c(=O)[nH]3)N=C2C)cc1	60*	0	-4
CN(C)CCCNC(=O)C[C@H]1CC[C@@H]2[C@@H](COc3ccc(NC(=O)c4ccc5c(c4)OCO5)cc3C(=O)N2C)O1	15	.	.
C[C@@H]1CN([C@H](C)CO)C(=O)c2cc(NS(C)(=O)=O)ccc2O[C@H]1CN(C)Cc1ccncc1	-12	.	.
CCC(=O)N1[C@@H]2c3ccc(C4=CCCC4)c(=O)n3C[C@@H]2[C@@H](CO)[C@@H]1C(=O)NC1CCCC1	8	.	.
O=C(NCCc1ccccn1)c1ccc(OC(F)F)cc1	-6	-1	.
O=C(Nc1ccccc1OC(F)F)c1ccccc1	-5	-1	.
O=C(C[C@H]1CC[C@H]2[C@@H](COC[C@H](O)CN2Cc2ccccc2F)O1)N[C@@H]1CCN(Cc2ccccc2)C1	9	.	.
O=S(=O)(c1ccc(Cl)nc1)N1CCCCC1	-16	-2	0
COCCN(CCOC)S(=O)(=O)c1ccc(C(=O)Nc2nnc(C3CC3)o2)cc1	47*	-2	-2
C=C(C)C(=O)Nc1cccnc1Oc1ccc(F)cc1	0	0	112*
CC(C)NC(=O)N1C[C@H]2[C@@H](c3ccccc31)[C@@H](CO)N2C(=O)C1CCCC1	-5	.	.
O=C(Cc1ccc(F)cc1)N/N=C/c1ccccn1	8	-1	-1
Cc1nc(C)c(C(=O)C2=C(O)C(=O)N(CCN(C)C)C2c2ccco2)s1 (stereo not given)	-1	-1	-3
c1cc(N2CCCCC2)nc(N2CCCCC2)n1	-6	-1	.
O=C(/C=C/c1ccccc1)NC(=S)NNC(=O)c1ccco1	52*	-1	-2
CC(=O)Nc1ccc(NC(=O)COC(=O)COc2ccc3ccccc3c2)cc1	-1	0	105*
COc1ccccc1N1CCN(S(=O)(=O)c2ccc3c(c2)NC(=O)C(C)S3)CC1 (stereo not given)	1	-1	114*
CN1C(=O)c2cc(NC(=O)c3ccccc3Cl)ccc2OC[C@H]2O[C@@H](CC(=O)O)CC[C@H]21	-8	.	.
O=C1CN(C(=S)NC(=O)c2ccc(-c3ccccc3)cc2)CCN1	-4	-1	43*
C/C=C/c1ccc2c(c1)O[C@H](CN(C)C)[C@@H](C)CN([C@@H](C)CO)S2(=O)=O	-7	.	.
CC(CCC(C)C(C)(C)C)[C@@H]1CC[C@H]2C3C[C@H](OS(O)(=S)=S)[C@H]4C[C@H](OS(O)(=S)=S)[C@@H](OS(O)(=S)=S)C[C@]4(C)[C@H]3CC[C@]12C (stereo partly drawn) (tested in a mixture with another compound)	55*	-2	-16
SMILES	ARNT-TACC3 inh	CAL PDZ FP-1	CAL PDZ FP-2
CC(=O)c1ccccc1NC(=O)COC(=O)CCCN1C(=O)c2cccc3cccc(c23)C1=O	0	-3	1
O=C(N/N=C/c1ccc(Cl)cc1Cl)c1ccncc1	10	-3	-6
COCC(=O)N(C)C[C@H]1Oc2cc(C#Cc3ccccc3)ccc2S(=O)(=O)N([C@H](C)CO)C[C@@H]1C	3	.	.
CNC[C@@H]1Oc2c(NC(=O)Nc3ccc(C(F)(F)F)cc3)cccc2C(=O)N([C@H](C)CO)C[C@H]1C	12	.	.
C[C@@H]1CN([C@H](C)CO)C(=O)c2cc(NS(=O)(=O)c3cn(C)cn3)ccc2O[C@@H]1CN(C)Cc1ccc(Oc2ccccc2)cc1	-1	.	.
Cc1noc(C)c1S(=O)(=O)Nc1ccc2c(c1)CC(=O)N([C@@H](C)CO)C[C@@H](C)[C@@H](CN(C)S(=O)(=O)c1c(C)noc1C)O2	-1	.	.
COCCCNC(=S)N/N=C/c1ccc(OC)c(Br)c1	4	-1	54*
C[C@H]1CN([C@@H](C)CO)S(=O)(=O)c2ccc(/C=C/c3ccccc3)cc2O[C@@H]1CN(C)C(=O)Nc1ccc(F)cc1	-3	.	.
CO[C@@H]1CN(C)C(=O)c2cc(NC(=O)c3ccc4c(c3)OCO4)ccc2OC[C@@H](C)N(CC2CC2)C[C@@H]1C	-1	.	.
